Here are results for 15 compounds from ChEMBL document CHEMBL2057200, “Design and synthesis of potent antagonists containing rigid spirocyclic privileged structures for the CGRP receptor” (Bioorg Med Chem Lett, 2012).

Data set [1] concerns the target T1, Calcitonin gene-related peptide type 1 receptor (Homo sapiens, UniProt O60894+Q16602). Briefly: Displacement of [125I]CGRP from CGRP receptor in human SK-N-MC cells. The format is cell-based. The method in brief: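 Radioligand competition binding in human neuroblastoma SK-N-MC cells, which endogenously express CGRP receptor of identical sequence to the cloned human receptor. IC50 determined from compound competition for the radioligand.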
(In general: In a radioligand displacement assay an active substance lowers the binding of a labelled ligand.)

The target of data set [2] is T1, Calcitonin gene-related peptide type 1 receptor. Briefly: Antagonist activity at CGRP receptor in human SK-N-MC cells assessed as inhibition of CGRP-stimulated formation of cyclic AMP. The format is functional, cell-based.
The target of data set [3] is cytochrome P450 (isoform not stated) (Homo sapiens, UniProt P04798+P05177+P05181+P08684+P10632+P10635+P11509+P11712+P13584+P20813+P20815+P20853+P24462+P24903+P33260+P33261+P51589+P78329+P98187+Q02928+Q08477+Q16678+Q16696+Q5TCH4+Q6VVX0+Q7Z449+Q8TAV3+Q96SQ9+Q9HB55). Kind of data set: Inhibition of cytochrome P450. The class given is ADME.
Data set [4] in a line: Inhibition of CGRP-induced dilation in potassium chloride pre-contracted ex vivo migraine model of human intracranial artery rings.
The next data set addresses Cytochrome P450 3A4 (Homo sapiens, UniProt P08684). Kind of data set: Inhibition of CYP3A4. The format is ADME.
Data set [5] can be described thus: Metabolic stability of the compound in human liver microsomes assessed as compound remaining at 3 uM after 10 mins. The class given is ADME, Microsome. The following applies: read-out: Stability. In general terms: Microsomes from liver hold many membrane-bound enzymes, among them those of drug oxidation.
In the next data set the target is T2, Cytochrome P450 1A2 (Homo sapiens, UniProt P05177).
T2 sequence (P05177 whole entry): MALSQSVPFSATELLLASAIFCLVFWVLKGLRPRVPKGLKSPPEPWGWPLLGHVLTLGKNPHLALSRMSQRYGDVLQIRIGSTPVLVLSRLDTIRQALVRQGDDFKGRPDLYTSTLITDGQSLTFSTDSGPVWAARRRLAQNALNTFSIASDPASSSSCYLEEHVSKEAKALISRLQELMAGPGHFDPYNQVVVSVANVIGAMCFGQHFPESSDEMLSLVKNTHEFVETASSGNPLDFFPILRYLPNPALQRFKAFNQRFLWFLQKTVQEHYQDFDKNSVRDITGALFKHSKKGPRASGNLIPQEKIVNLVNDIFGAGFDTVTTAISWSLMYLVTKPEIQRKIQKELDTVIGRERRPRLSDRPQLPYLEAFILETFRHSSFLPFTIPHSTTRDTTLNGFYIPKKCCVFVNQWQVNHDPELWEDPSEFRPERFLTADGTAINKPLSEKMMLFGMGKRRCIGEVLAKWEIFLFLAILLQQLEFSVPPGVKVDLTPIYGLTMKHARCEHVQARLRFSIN
Kind of data set: Inhibition of recombinant CYP1A2. The class given is ADME.

Another data set concerns the target Cytochrome P450 2C19 (Homo sapiens, UniProt P33261). Kind of data set: Inhibition of recombinant CYP2C19. The class given is ADME.
Data set [6] in a line: Metabolic stability of the compound in rat liver microsomes assessed as compound remaining at 3 uM after 10 mins. The format is ADME, Microsome. To be noted: read-out: Stability.
The target of a further data set is Cytochrome P450 2C9 (Homo sapiens, UniProt P11712). Briefly: Inhibition of recombinant CYP2C9. The class given is ADME.

A value given as a limit tells only on which side of the number the result lay.

T1 sequence (Q16602 whole entry, one chain of several): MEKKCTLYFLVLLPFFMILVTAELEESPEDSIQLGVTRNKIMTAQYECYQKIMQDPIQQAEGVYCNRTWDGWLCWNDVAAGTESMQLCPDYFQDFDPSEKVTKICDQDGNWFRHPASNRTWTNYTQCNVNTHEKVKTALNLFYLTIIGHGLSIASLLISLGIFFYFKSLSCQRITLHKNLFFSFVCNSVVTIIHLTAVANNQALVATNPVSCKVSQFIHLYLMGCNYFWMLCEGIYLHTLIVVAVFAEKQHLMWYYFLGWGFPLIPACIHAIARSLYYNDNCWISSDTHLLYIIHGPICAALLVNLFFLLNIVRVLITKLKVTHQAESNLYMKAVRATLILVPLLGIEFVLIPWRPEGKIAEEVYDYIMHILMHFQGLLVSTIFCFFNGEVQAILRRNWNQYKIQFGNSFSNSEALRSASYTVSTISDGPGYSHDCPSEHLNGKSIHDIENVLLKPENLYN
Chain of Cytochrome P450 3A4 (P08684 whole entry): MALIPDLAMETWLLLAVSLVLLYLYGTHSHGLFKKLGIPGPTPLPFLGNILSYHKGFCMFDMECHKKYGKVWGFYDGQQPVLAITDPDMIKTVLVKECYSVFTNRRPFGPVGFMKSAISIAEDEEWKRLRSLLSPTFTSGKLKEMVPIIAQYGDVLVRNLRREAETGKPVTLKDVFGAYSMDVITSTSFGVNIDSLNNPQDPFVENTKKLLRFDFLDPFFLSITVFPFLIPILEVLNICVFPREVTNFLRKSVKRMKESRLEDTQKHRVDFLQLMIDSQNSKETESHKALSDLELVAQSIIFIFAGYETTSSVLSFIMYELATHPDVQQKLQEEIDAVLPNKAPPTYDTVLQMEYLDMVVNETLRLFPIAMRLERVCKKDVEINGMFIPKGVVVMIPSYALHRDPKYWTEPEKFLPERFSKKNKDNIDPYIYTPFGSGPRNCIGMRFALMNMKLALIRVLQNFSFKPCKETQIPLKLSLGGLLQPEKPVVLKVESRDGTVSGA
Chain of Cytochrome P450 2C9 (P11712 whole entry): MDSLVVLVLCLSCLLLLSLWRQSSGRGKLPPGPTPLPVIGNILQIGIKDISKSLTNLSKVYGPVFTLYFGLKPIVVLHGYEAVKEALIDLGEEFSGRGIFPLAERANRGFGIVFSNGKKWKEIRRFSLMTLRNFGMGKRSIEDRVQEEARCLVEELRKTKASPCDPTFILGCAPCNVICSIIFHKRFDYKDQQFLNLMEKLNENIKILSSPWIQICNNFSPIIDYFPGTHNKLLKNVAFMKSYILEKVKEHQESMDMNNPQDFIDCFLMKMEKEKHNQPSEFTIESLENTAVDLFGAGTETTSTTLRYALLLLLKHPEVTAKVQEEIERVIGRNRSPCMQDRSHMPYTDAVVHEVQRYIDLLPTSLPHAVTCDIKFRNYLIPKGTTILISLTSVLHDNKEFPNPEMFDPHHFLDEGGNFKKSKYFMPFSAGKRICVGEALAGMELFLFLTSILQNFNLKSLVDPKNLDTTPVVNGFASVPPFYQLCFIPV
Chain of Cytochrome P450 2C19 (P33261 whole entry): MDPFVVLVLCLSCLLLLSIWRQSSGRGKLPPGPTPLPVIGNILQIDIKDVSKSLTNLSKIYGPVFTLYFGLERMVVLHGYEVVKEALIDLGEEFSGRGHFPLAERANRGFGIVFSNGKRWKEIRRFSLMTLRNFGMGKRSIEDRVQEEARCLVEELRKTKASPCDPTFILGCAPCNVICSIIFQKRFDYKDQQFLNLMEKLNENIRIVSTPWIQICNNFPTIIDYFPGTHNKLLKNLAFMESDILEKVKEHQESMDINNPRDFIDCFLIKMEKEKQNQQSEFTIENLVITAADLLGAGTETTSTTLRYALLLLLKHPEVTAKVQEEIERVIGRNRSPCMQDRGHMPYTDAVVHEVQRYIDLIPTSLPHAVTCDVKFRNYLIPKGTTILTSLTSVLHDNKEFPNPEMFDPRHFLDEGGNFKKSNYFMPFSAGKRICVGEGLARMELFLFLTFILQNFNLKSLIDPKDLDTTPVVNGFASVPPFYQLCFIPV

`O=C(N[C@H](Cc1csc2ccccc12)C(=O)N1CCC(N2CCCCC2)CC1)N1CCC2(CC1)C(=O)Nc1ccccc12`: in data set [1], the half-maximal inhibitory concentration (IC50) (as a rule, the concentration that inhibits the measured activity by half) came out at 170 nM.

Consider `CN1c2ccccc2C(=O)NC12CCN(C(=O)N[C@H](Cc1csc3ccccc13)C(=O)N1CCC(N3CCCCC3)CC1)CC2`, for which the IC50 in data set [1] was found to be 860 nM.

Turning to `O=C(N[C@H](Cc1csc2ccccc12)C(=O)N1CCC(N2CCCCC2)CC1)N1CCC2(CC1)N=C(c1ccncc1)NC2=O`, in data set [1], the concentration for half-maximal inhibition (IC50) was 1400 nM.

On to `O=C(N[C@H](Cc1csc2ccccc12)C(=O)N1CCC(N2CCCCC2)CC1)N1CCC2(CC1)N=C(C1CCCCC1)NC2=O`, for which, in [1], the concentration for half-maximal inhibition (IC50) came to 8500 nM.

On to `O=C1Cc2ccccc2C2(CCN(C(=O)N[C@H](Cc3csc4ccccc34)C(=O)N3CCC(N4CCCCC4)CC3)CC2)N1`, for which the half-maximal inhibitory concentration (IC50) in data set [1] turned out to be 29 nM. Further, the EC50 (usually the concentration giving half of the maximal effect) in data set [2] is 15 nM.

For `O=C(N[C@H](Cc1csc2ccccc12)C(=O)N1CCC(N2CCCCC2)CC1)N1CCC2(CC1)N=C(c1ccccc1)NC2=O`, the IC50 was more than 40000 nM in data set [3], 20 nM in [1] and less than 1000 nM against Cytochrome P450 3A4. The results for the concentration for a half-maximal effect (EC50) in data set [4] and in data set [2] were 63 nM and 13 nM, respectively.

For `O=C1Nc2ccccc2C2(CCN(C(=O)N[C@H](Cc3csc4ccccc34)C(=O)N3CCC(N4CCCCC4)CC3)CC2)O1`, the IC50 in [3] is more than 40000 nM; in [1], 20 nM; at Cytochrome P450 3A4, less than 1000 nM. Also, the figures for the concentration giving a half-maximal response (EC50) in data set [4] and in data set [2] were 19 nM and 31 nM, respectively.

As to `O=C(N[C@H](Cc1csc2ccccc12)C(=O)N1CCC(N2CCCCC2)CC1)N1CCC(n2c(=O)[nH]c3ccccc32)CC1`, the IC50 in data set [1] turned out to be 9 nM.

With `O=C(N[C@H](Cc1csc2ccccc12)C(=O)N1CCC(C2CCNCC2)CC1)N1CCC(n2c(=O)[nH]c3ccccc32)CC1`, the IC50 in data set [1] came out at 4 nM.

`O=C1Nc2ccccc2C2(CCN(C(=O)N[C@H](Cc3csc4ccccc34)C(=O)N3CCC(N4CCCCC4)CC3)CC2)N1`: the remaining at 10 min, 3 µM is 82% in data set [5] and 100% in data set [6]. The EC50 worked out at 32 nM in data set [4] and 3 nM in data set [2]. For the same compound, the concentration for half-maximal inhibition (IC50) was more than 40000 nM at Cytochrome P450 1A2; more than 40000 nM at Cytochrome P450 2C19; 5 nM in data set [1]; 100 nM against Cytochrome P450 3A4; more than 40000 nM on Cytochrome P450 2C9.

For `O=C(N[C@H](Cc1csc2ccccc12)C(=O)N1CCC(N2CCCCC2)CC1)N1CCC(N2Cc3ccccc3NC2=O)CC1`, the IC50 in data set [1] stood at 3 nM.

`O=C(N[C@H](Cc1csc2ccccc12)C(=O)N1CCC(N2CCCCC2)CC1)N1CCC2(CC1)C(=O)NCN2c1ccccc1`: the IC50 in data set [1] was found to be 330 nM.

Take `O=C1NCC2(CCN(C(=O)N[C@H](Cc3csc4ccccc34)C(=O)N3CCC(N4CCCCC4)CC3)CC2)c2ccccc21`: the IC50 in data set [1] was 150 nM. Besides, the EC50 in data set [2] was found to be 130 nM.

In the case of `O=C(N[C@H](Cc1csc2ccccc12)C(=O)N1CCC(N2CCCCC2)CC1)N1CCC2(CC1)N=C(c1cccnc1)NC2=O`, the IC50 in data set [1] came out at 210 nM.

As to `O=C1CC2(CCN(C(=O)N[C@H](Cc3csc4ccccc34)C(=O)N3CCC(N4CCCCC4)CC3)CC2)c2ccccc2N1`, the 50% inhibitory concentration (IC50) in data set [1] was 23 nM. Moreover, the EC50 in [2] came to 12 nM.
